Laboratory results: ChEMBL document CHEMBL4725282, “Discovery of a Conformationally Constrained Oxazolidinone with Improved Safety and Efficacy Profiles for the Treatment of Multidrug-Resistant Tuberculosis” (J Med Chem, 2020)

Assays:
[1] = Stability in CD-1 mouse liver microsome assessed as parent compound remaining at 1 uM measured after 30 mins in presence of NADPH by LC-MS/MS analysis; format: ADME; details: liver microsomes, read-out: Stabilty
Outline: (§1)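 Liver microsomes (male CD-1 mouse or pooled human), 1 mg/mL protein, compound 1 µM, 37°C with shaking. Started with 1 mM NADPH or run without cofactor. Quenched with ice-cold ACN/MeOH containing internal standard. Parent quantified by LC-MS/MS; 30 min concentration normalised to time zero.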

[2] = Stability in CD-1 mouse liver microsome at 1 uM measured after 30 mins in absence of NADPH by LC-MS/MS analysis; format: ADME; details: microsomes, 0.5 h; outline: as §1
[3] = Terminal half life in Balb/c mouse at 25 mg/kg, po by LC-MS/MS analysis; format: ADME, organism-based; details: in vivo, read-out: beta t1/2 (converted)
Outline: (§2)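 Female BALB/c mice, 20-25 g, five per route. Dosed 25 mg/kg p.o. in 0.5% carboxymethyl cellulose or 2.5 mg/kg i.v. in 10% DMSO/saline. Blood sampled 5 min-72 h (p.o.) or 2 min-48 h (i.v.), quantified by LC/MS/MS with ESI+. Parameters by non-compartmental analysis; F = (AUCpo×dose_iv)/(AUCiv×dose_po)×100%.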

[4] = AUC (0 to infinity) in Balb/c mouse at 25 mg/kg, po by LC-MS/MS analysis; format: ADME, organism-based; design: route oral, time infinity, dose 25 mg/kg; details: in vivo
Outline: (§3)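 Female BALB/c mice (20–25 g), five per route. Oral dose 25 mg/kg in 0.5% carboxymethyl cellulose; i.v. dose 2.5 mg/kg in 10% DMSO/physiological saline. Blood sampled 5 min–72 h after p.o. and 2 min–48 h after i.v. Analyte quantified by LC/MS/MS (ESI positive, C18, isocratic methanol/water). Parameters from non-compartmental analysis.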

[5] = Tmax in Balb/c mouse at 2.5 mg/kg, iv by LC-MS/MS analysis; format: ADME, organism-based; details: in vivo; outline: as §2
[6] = AUC (0 to t) in Balb/c mouse at 2.5 mg/kg, iv by LC-MS/MS analysis; format: ADME, organism-based; design: dose 2.5 mg/kg; details: in vivo; outline: as §3
[7] = MRT (0 to t) in Balb/c mouse at 2.5 mg/kg, iv by LC-MS/MS analysis; format: ADME, organism-based; details: in vivo; outline: as §3
[8] = Toxicity in CD-1 mouse assessed as increase in bone marrow micronucleus formation up to 2000 mg/kg, po administered daily via gavage for 2 days measured measured 18 to 24 hrs post last dose by microscopic analysis; format: organism-based; details: in vivo, 48 h, time 2 day
Outline: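 Male CD-1 (ICR) mice, 28.3-33.3 g, 3 per group. Oral gavage on 2 consecutive days, 24 h apart, at 100-2000 mg/kg; 500, 1000 and 2000 mg/kg analysed. Bone marrow harvested 18-24 h after last dose and scored microscopically for micronucleus frequency and PCE/total erythrocytes.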

[9] = Genotoxicity in CHO-WBL cells assessed as chromosome aberration at 90 to 397.1 ug/ml measured after 20 hrs in absence of S9 fraction by Giemsa staining based; format: toxicity, cell-based, Cricetulus griseus; details: chinese hamster, dose 90-397.1 µg/ml
Outline: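 CHO-WBL cells in McCoy's 5A with 10% FBS, seeded 20-24 h before treatment. Compound in DMSO, with or without serum-free S-9 mix. Treatment either 3 h, then HBSS wash and 17 h further culture, or 20 h; harvest at 20 h from treatment start. Colcemid 0.1 μg/mL for the final 2 h, hypotonic KCl, methanol:acetic acid fixation, Giemsa stain. 300 metaphases per concentration (150 per duplicate flask) scored.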

[10] = Mutagenicity in Salmonella typhimurium TA98 up to 1000 ug measured after 48 to 72 hrs in absence of S9 fraction by Ames test; format: toxicity; details: salmonella enterica subsp. enterica serovar typhimurium, dose <=1000 µg, time 48-72 hrs
Outline: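 Mini-Ames, plate incorporation in 6-well format. Bacteria, compound (DMSO vehicle, top 1000 µg/well), and 10% S9 mix or PBS were mixed into molten agar at 45°C and poured over minimal agar, then incubated 37°C for 48-72 h. Revertants were counted manually and the background lawn inspected. A result is positive at ≥2-fold the mean vehicle revertants with a dose-related increase.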

[11] = Inhibition of human CaV alpha1c/alpha2/delta/beta2a expressed in HEK293 cells measured after 60 mins by fluo-4 AM dye based fluorescence assay; format: cell-based; details: HEK293, 1 h
Outline: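 HEK-293 cells stably expressing human Cav1.2 (α1c, α2/δ, β2a) plus Kir2.3, seeded 1.2×10^4/well overnight in 1% FBS medium. Loaded with fluo-4 AM (4 μM), probenecid (5 mM) and brilliant black (1 mM) in 2× dye solution, 60 min at 37 °C. Ten concentrations from 1.52 to 30000 nM, duplicate, read on FLIPR (ex 470-495, em 515-575 nm). Inhibition normalised to KCl EC80 and solvent control; IC50 fitted.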

[12] = target: T1, Amine oxidase [flavin-containing] B (Homo sapiens, UniProt P27338); experiment: Inhibition of recombinant human MAOB expressed in baculovirus infected insect cells using kynuramine as substrate measured after 20 mins by LC-MS/MS analysis
T1 sequence (P27338 whole entry): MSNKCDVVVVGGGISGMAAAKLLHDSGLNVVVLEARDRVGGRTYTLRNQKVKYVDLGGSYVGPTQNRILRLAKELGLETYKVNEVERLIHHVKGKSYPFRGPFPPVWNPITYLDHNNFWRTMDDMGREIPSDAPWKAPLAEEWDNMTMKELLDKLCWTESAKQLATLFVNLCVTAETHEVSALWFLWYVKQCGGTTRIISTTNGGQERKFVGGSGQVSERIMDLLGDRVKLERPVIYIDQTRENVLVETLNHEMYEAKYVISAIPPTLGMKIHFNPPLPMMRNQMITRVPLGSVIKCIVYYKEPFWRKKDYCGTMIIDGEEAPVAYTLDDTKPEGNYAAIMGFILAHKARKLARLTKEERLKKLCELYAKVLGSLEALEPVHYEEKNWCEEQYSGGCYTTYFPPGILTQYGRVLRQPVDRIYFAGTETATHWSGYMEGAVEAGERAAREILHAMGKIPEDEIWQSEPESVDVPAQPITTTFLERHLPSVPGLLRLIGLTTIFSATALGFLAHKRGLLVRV
Outline: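 Recombinant human MAO-A or MAO-B (50 μg/mL) in 100 mM potassium phosphate pH 7.4 with 5 mM MgCl2. Kynuramine substrate at 50 μM (MAO-A) or 25 μM (MAO-B). […] 4-Hydroxyquinoline formation measured by LC-MS/MS versus vehicle; IC50 derived.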

[13] = Toxicity in male Sprague-Dawley rat assessed as effect on food consumption at 50 to 450 mg/kg/day, po administered for 4 weeks measured at 1 week interval; format: organism-based; details: in vivo, 672 h, dose 50-450 mg/kg/day
[14] = Toxicity in female Sprague-Dawley rat assessed as change in mean platelet volume at 50 mg/kg/day, po administered for 4 weeks followed by 2 week recovery period (Rvb =7.1 +/- 0.5 fL); format: organism-based; details: in vivo, 672 h
[15] = Toxicity in male Sprague-Dawley rat assessed as change in hemoglobin count at 50 mg/kg/day, po administered for 4 weeks followed by 2 week recovery period (Rvb =144 +/- 5 g/L); format: organism-based; details: in vivo, 672 h

In the case of `CC(=O)NC[C@@H]1OC(=O)N2c3cc(F)c(N4CC[S+]([O-])CC4)cc3OC[C@@H]12`, the remaining at 0.5 h, 1 µM [1] is reported as 100%, the Stabilty [2] is reported as “Stable” and the half-life [3] is reported as 6.28 h. It also gave an AUC(0-inf) [4] of 9020 ng·h/mL, a Tmax [5] of 0.7 h and an AUC(0-t) [6] of 443 ng·h/mL. The MRT last [7] was 3.52 h, the Activity [8] was “Non-Toxic” and the Activity [9] was “Non-Toxic”. The Activity [10] was “Non-Toxic”, the IC50 [11] was > 30 µM and the IC50 [12] was > 100 µM.

With `CC(=O)NC[C@@H]1OC(=O)N2c3cc(F)c(N4CCSCC4)cc3OC[C@@H]12` the remaining at 0.5 h, 1 µM [1] was 48.7%, the Stabilty [2] was “Stable” and the half-life [3] was 14.7 h. It also gave an AUC(0-inf) [4] of 7620 ng·h/mL, an AUC(0-t) [6] of 1160 ng·h/mL and an MRT last [7] of 0.54 h. For the same compound, the Activity [8] was “Non-Toxic”, the Activity [10] was “Non-Toxic” and the IC50 [11] was > 30 µM. For the same compound, the IC50 [12] was 3.2 µM, the Activity [13] was “Non-Toxic” and the Activity [14] was 7.1 fL. The Activity [15] was 136 g/L.
